In ChEMBL document CHEMBL1914394, “Synthesis and spectroscopic characterization of 4-butoxyethoxy-N-octadecyl-1,8-naphthalimide as a new fluorescent probe for the determination of proteins” (Bioorg Med Chem Lett, 2011):

Assays:
Albumin [1] = target: T1, Albumin (Bos taurus, UniProt P02769); test: Binding affinity to bovine serum albumin assessed as stem-volmer quenching constant at pH 7.4 at 298K by fluorescence spectroscopic analysis; format: ADME; settings: cattle, isolated protein
Outline: (§1)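 BSA intrinsic fluorescence titrated with increasing BON in HCl–Tris buffer, pH 7.4, at each of four temperatures. F0/F (without/with BON) plotted against BON concentration; the Stern–Volmer quenching constant KSV is taken from the linear fit.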

Albumin [2] = target: T1, Albumin; test: Binding affinity to bovine serum albumin assessed as binding constant at pH 7.4 at 293K by fluorescence spectroscopic analysis; format: ADME; settings: cattle, isolated protein
Outline: (§2)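 BSA fluorescence quenched by BON in HCl–Tris, pH 7.4, at four temperatures. Binding constants come from fitting the quenching data to the modified Stern–Volmer equation.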

Albumin [3] = target: T1, Albumin; test: Binding affinity to bovine serum albumin assessed as decrease in fluorescence intensity at 10^-5 mol/L at pH 7.4 at 298K by fluorescence spectroscopy in presence of warfarin; format: ADME; set-up: scale not given: the % may be the effect or the level left; settings: cattle, isolated protein, pH 7.4, 10 µM
Outline: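 Site-marker displacement by fluorescence titration: BON and BSA held at a 10:1 molar ratio, then warfarin added stepwise to the mixture. Excitation 280 nm; emission recorded 290–400 nm.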

Albumin [4] = target: T1, Albumin; test: Binding affinity to bovine serum albumin assessed as quenching constant at pH 7.4 at 293K by fluorescence spectroscopic analysis; format: ADME; settings: cattle, isolated protein
Outline: (§3)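 Quenching series of BSA with rising BON levels in HCl–Tris pH 7.4, run at four temperatures. KSV comes from the F0/F versus [BON] Stern–Volmer plot. The bimolecular quenching rate constant is calculated as Kq = KSV/τ0, with a biopolymer fluorescence lifetime τ0 of 10^-8 s.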

Albumin [5] = target: T1, Albumin; test: Binding affinity to bovine serum albumin assessed as decrease in fluorescence intensity at 1.5 x 10^-5 mol/L at pH 7.4 by fluorescence spectroscopy in presence of K+ cations; format: ADME; settings: cattle, isolated protein, pH 7.4, 15 µM
Outline: (§4)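 Fluorescence of the BON–BSA system in HCl–Tris pH 7.4 recorded with each interfering ion or amino acid added at different concentrations. Excitation 373 nm; emission scanned 390–550 nm; intensity change noted.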

Albumin [6] = target: T1, Albumin; test: Binding affinity to bovine serum albumin assessed as stem-volmer quenching constant at pH 7.4 at 303K by fluorescence spectroscopic analysis; format: ADME; settings: cattle, isolated protein; outline: as §1
Albumin [7] = target: T1, Albumin; test: Binding affinity to bovine serum albumin assessed as decrease in fluorescence intensity at 1.5 x 10^-5 mol/L at pH 7.4 by fluorescence spectroscopy in presence of Ca2+ cations; format: ADME; settings: cattle, isolated protein, pH 7.4, 15 µM; outline: as §4
Albumin [8] = target: T1, Albumin; test: Binding affinity to bovine serum albumin assessed as stem-volmer quenching constant at pH 7.4 at 293K by fluorescence spectroscopic analysis; format: ADME; settings: cattle, isolated protein; outline: as §1
Albumin [9] = target: T1, Albumin; test: Binding affinity to bovine serum albumin assessed as decrease in fluorescence intensity at 1.5 x 10^-5 mol/L at pH 7.4 by fluorescence spectroscopy in presence of Cu2+ cations; format: ADME; settings: cattle, isolated protein, pH 7.4, 15 µM; outline: as §4
Albumin [10] = target: T1, Albumin; test: Binding affinity to bovine serum albumin assessed as decrease in fluorescence intensity at 1.5 x 10^-5 mol/L at pH 7.4 by fluorescence spectroscopy in presence of Na+ cations; format: ADME; settings: cattle, isolated protein, pH 7.4, 15 µM; outline: as §4
Albumin [11] = target: T1, Albumin; test: Binding affinity to bovine serum albumin assessed as quenching constant at pH 7.4 at 293K by fluorescence spectroscopy; settings: cattle, isolated protein
Albumin [12] = target: T1, Albumin; test: Binding affinity to bovine serum albumin assessed as decrease in fluorescence intensity at 1.5 x 10^-5 mol/L at pH 7.4 by fluorescence spectroscopy in presence of Pb2+ cations; format: ADME; settings: cattle, isolated protein, pH 7.4, 15 µM; outline: as §4
Albumin [13] = target: T1, Albumin; test: Binding affinity to bovine serum albumin assessed as decrease in fluorescence intensity at 1.5 x 10^-5 mol/L at pH 7.4 by fluorescence spectroscopy in presence of Br- anions; format: ADME; settings: cattle, isolated protein, pH 7.4, 15 µM; outline: as §4
Albumin [14] = target: T1, Albumin; test: Binding affinity to bovine serum albumin assessed as decrease in fluorescence intensity at 1.5 x 10^-5 mol/L at pH 7.4 by fluorescence spectroscopy in presence of tryptophane; format: ADME; settings: cattle, isolated protein, pH 7.4, 15 µM; outline: as §4
Albumin [15] = target: T1, Albumin; test: Binding affinity to bovine serum albumin assessed as decrease in fluorescence intensity at 1.5 x 10^-5 mol/L at pH 7.4 by fluorescence spectroscopy in presence of SO42+ anions; format: ADME; settings: cattle, isolated protein, pH 7.4, 15 µM; outline: as §4
Albumin [16] = target: T1, Albumin; test: Binding affinity to bovine serum albumin assessed as stem-volmer quenching constant at pH 7.4 at 308K by fluorescence spectroscopic analysis; format: ADME; settings: cattle, isolated protein; outline: as §1
Albumin [17] = target: T1, Albumin; test: Binding affinity to bovine serum albumin assessed as decrease in fluorescence intensity at 1.5 x 10^-5 mol/L at pH 7.4 by fluorescence spectroscopy in presence of Mo6+ cations; format: ADME; settings: cattle, isolated protein, pH 7.4, 15 µM; outline: as §4
Albumin [18] = target: T1, Albumin; test: Binding affinity to bovine serum albumin assessed as decrease in fluorescence intensity at 1.5 x 10^-5 mol/L at pH 7.4 by fluorescence spectroscopy in presence of Mg2+ cations; format: ADME; settings: cattle, isolated protein, pH 7.4, 15 µM; outline: as §4
Albumin [19] = target: T1, Albumin; test: Binding affinity to bovine serum albumin assessed as decrease in fluorescence intensity at 1.5 x 10^-5 mol/L at pH 7.4 by fluorescence spectroscopy in presence of glycine; format: ADME; settings: cattle, isolated protein, pH 7.4, 15 µM; outline: as §4
Albumin [20] = target: T1, Albumin; test: Binding affinity to bovine serum albumin assessed as decrease in fluorescence intensity peak2 at 1.71 x 10^-5 mol/L at pH 7.4 at 293K by three-dimensional fluorescence spectroscopy analysis; format: ADME; set-up: scale not given: the % may be the effect or the level left; settings: cattle, isolated protein, pH 7.4, 17.1 µM
Albumin [21] = target: T1, Albumin; test: Binding affinity to bovine serum albumin assessed as decrease in fluorescence intensity at 1.5 x 10^-5 mol/L at pH 7.4 by fluorescence spectroscopy in presence of Mn2+ cations; format: ADME; settings: cattle, isolated protein, pH 7.4, 15 µM; outline: as §4
Albumin [22] = target: T1, Albumin; test: Binding affinity to bovine serum albumin assessed as binding constant at pH 7.4 at 303K by fluorescence spectroscopic analysis; format: ADME; settings: cattle, isolated protein; outline: as §2
Albumin [23] = target: T1, Albumin; test: Binding affinity to bovine serum albumin assessed as decrease in fluorescence intensity peak1 at 1.71 x 10^-5 mol/L at pH 7.4 at 293K by three-dimensional fluorescence spectroscopy analysis; format: ADME; set-up: scale not given: the % may be the effect or the level left; settings: cattle, isolated protein, pH 7.4, 17.1 µM
Albumin [24] = target: T1, Albumin; test: Binding affinity to bovine serum albumin assessed as decrease in fluorescence intensity at 1.5 x 10^-5 mol/L at pH 7.4 by fluorescence spectroscopy in presence of Cr3+ cations; format: ADME; settings: cattle, isolated protein, pH 7.4, 15 µM; outline: as §4
Albumin [25] = target: T1, Albumin; test: Binding affinity to bovine serum albumin assessed as decrease in fluorescence intensity at 1.5 x 10^-5 mol/L at pH 7.4 by fluorescence spectroscopy in presence of Zn2+ cations; format: ADME; settings: cattle, isolated protein, pH 7.4, 15 µM; outline: as §4
Albumin [26] = target: T1, Albumin; test: Binding affinity to bovine serum albumin assessed as decrease in fluorescence intensity at 1.5 x 10^-5 mol/L at pH 7.4 by fluorescence spectroscopy in presence of Cl- anions; format: ADME; settings: cattle, isolated protein, pH 7.4, 15 µM; outline: as §4
Albumin [27] = target: T1, Albumin; test: Binding affinity to bovine serum albumin assessed as decrease in fluorescence intensity at 1.5 x 10^-5 mol/L at pH 7.4 by fluorescence spectroscopy in presence of PO42+ anions; format: ADME; settings: cattle, isolated protein, pH 7.4, 15 µM; outline: as §4
Albumin [28] = target: T1, Albumin; test: Binding affinity to bovine serum albumin assessed as binding constant at pH 7.4 at 298K by fluorescence spectroscopic analysis; format: ADME; settings: cattle, isolated protein; outline: as §2
Albumin [29] = target: T1, Albumin; test: Binding affinity to bovine serum albumin assessed as binding constant at pH 7.4 at 308K by fluorescence spectroscopic analysis; format: ADME; settings: cattle, isolated protein; outline: as §2
Albumin [30] = target: T1, Albumin; test: Binding affinity to bovine serum albumin assessed as quenching constant at pH 7.4 at 303K by fluorescence spectroscopic analysis; format: ADME; settings: cattle, isolated protein; outline: as §3
Albumin [31] = target: T1, Albumin; test: Binding affinity to bovine serum albumin assessed as decrease in fluorescence intensity at 1.5 x 10^-5 mol/L at pH 7.4 by fluorescence spectroscopy in presence of proline; format: ADME; settings: cattle, isolated protein, pH 7.4, 15 µM; outline: as §4
Albumin [32] = target: T1, Albumin; test: Binding affinity to bovine serum albumin assessed as quenching constant at pH 7.4 at 308K by fluorescence spectroscopic analysis; format: ADME; settings: cattle, isolated protein; outline: as §3
Albumin [33] = target: T1, Albumin; test: Binding affinity to bovine serum albumin assessed as decrease in fluorescence intensity at 1.5 x 10^-5 mol/L at pH 7.4 by fluorescence spectroscopy in presence of lysine; format: ADME; settings: cattle, isolated protein, pH 7.4, 15 µM; outline: as §4
Albumin [34] = target: T1, Albumin; test: Binding affinity to bovine serum albumin assessed as quenching constant at pH 7.4 at 298K by fluorescence spectroscopic analysis; format: ADME; settings: cattle, isolated protein; outline: as §3
Albumin [35] = target: T1, Albumin; test: Binding affinity to bovine serum albumin assessed as decrease in fluorescence intensity at 1.5 x 10^-5 mol/L at pH 7.4 by fluorescence spectroscopy in presence of Ni2+ cations; format: ADME; settings: cattle, isolated protein, pH 7.4, 15 µM; outline: as §4
Albumin [36] = target: T1, Albumin; test: Binding affinity to bovine serum albumin assessed as decrease in fluorescence intensity at 1.5 x 10^-5 mol/L at pH 7.4 by fluorescence spectroscopy in presence of tyrosine; format: ADME; settings: cattle, isolated protein, pH 7.4, 15 µM; outline: as §4
Albumin [37] = target: T1, Albumin; test: Binding affinity to bovine serum albumin assessed as decrease in fluorescence intensity at 1.5 x 10^-5 mol/L at pH 7.4 by fluorescence spectroscopy in presence of Fe3+ cations; format: ADME; settings: cattle, isolated protein, pH 7.4, 15 µM; outline: as §4

T1 sequence (P02769 whole entry): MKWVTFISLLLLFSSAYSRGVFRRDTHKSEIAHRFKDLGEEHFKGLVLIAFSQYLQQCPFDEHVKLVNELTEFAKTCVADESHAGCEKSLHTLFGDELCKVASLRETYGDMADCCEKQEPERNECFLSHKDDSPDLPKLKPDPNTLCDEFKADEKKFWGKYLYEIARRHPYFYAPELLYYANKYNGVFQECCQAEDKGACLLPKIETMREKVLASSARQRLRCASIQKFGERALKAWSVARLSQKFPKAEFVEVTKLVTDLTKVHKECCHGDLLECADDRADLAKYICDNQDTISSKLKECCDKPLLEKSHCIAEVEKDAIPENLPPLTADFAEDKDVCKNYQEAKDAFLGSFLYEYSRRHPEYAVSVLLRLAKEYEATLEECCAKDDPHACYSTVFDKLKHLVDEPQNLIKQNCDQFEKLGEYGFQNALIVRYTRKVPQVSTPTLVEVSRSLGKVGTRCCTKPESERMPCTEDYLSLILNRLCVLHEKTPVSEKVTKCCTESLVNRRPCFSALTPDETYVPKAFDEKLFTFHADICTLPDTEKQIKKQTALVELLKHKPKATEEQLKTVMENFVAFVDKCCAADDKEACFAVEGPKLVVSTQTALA

CCCCCCCCCCCCCCCCCCN1C(=O)c2cccc3c(OCCOCCCC)ccc(c23)C1=O
KSV (Albumin [1]): 9.03 ×10³ L/mol | Kb (Albumin [2]): 3.89 ×10³ L/mol | Activity (Albumin [3]): 42% | Kq (Albumin [4]): 9.4 ×10¹¹ L/mol/s | Activity (Albumin [5]): Not Active | KSV (Albumin [6]): 8.76 ×10³ L/mol | Activity (Albumin [7]): Not Active | KSV (Albumin [8]): 9.4 ×10³ L/mol | Activity (Albumin [9]): Not Active | Activity (Albumin [10]): Not Active | Activity (Albumin [11]): Active | Activity (Albumin [12]): Not Active | Activity (Albumin [13]): Active | Activity (Albumin [14]): Active | Activity (Albumin [15]): Active | KSV (Albumin [16]): 8.54 ×10³ L/mol | Activity (Albumin [17]): Not Active | Activity (Albumin [18]): Not Active | Activity (Albumin [19]): Active | Activity (Albumin [20]): 37.24% | Activity (Albumin [21]): Not Active | Kb (Albumin [22]): 2.12 ×10³ L/mol | Activity (Albumin [23]): 25.16% | Activity (Albumin [24]): Not Active | Activity (Albumin [25]): Not Active | Activity (Albumin [26]): Active | Activity (Albumin [27]): Active | Kb (Albumin [28]): 2.82 ×10³ L/mol | Kb (Albumin [29]): 1.77 ×10³ L/mol | Kq (Albumin [30]): 8.76 ×10¹¹ L/mol/s | Activity (Albumin [31]): Active | Kq (Albumin [32]): 8.54 ×10¹¹ L/mol/s | Activity (Albumin [33]): Active | Kq (Albumin [34]): 9.03 ×10¹¹ L/mol/s | Activity (Albumin [35]): Not Active | Activity (Albumin [36]): Active | Activity (Albumin [37]): Not Active
